Measured values taken from ChEMBL document CHEMBL4261522, “Discovery of potential antifungal triazoles: design, synthesis, biological evaluation, and preliminary antifungal mechanism exploration” (Medchemcomm, 2017).
≈ marks a conversion by molar mass, not a printed value. Calls of active or inactive are those of the source. No cut-off for these calls is given here.

Legend:
[1] = tested on: Kregervanrija fluxuum; experiment: Antifungal activity against Candida mycoderma by two-fold serial dilution method; format: functional
In short: (§1)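 MIC by standard two-fold serial dilution in 96-well microplates following NCCLS guidelines. Strains were supplied by Southwest University School of Pharmaceutical Sciences and Third Military Medical University College of Pharmacy.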

[2] = tested on: Candida albicans; experiment: Antifungal activity against Candida albicans by two-fold serial dilution method; format: functional; in short: as §1
[3] = tested on: Saccharomyces cerevisiae; experiment: Antifungal activity against Saccharomyces cerevisiae by two-fold serial dilution method; format: functional; in short: as §1
[4] = tested on: Aspergillus flavus; experiment: Antifungal activity against Aspergillus flavus by two-fold serial dilution method; format: functional; in short: as §1
[5] = tested on: Cyberlindnera jadinii; experiment: Antifungal activity against Candida utilis by two-fold serial dilution method; format: functional; conditions: Williopsis jadinii; in short: as §1
[6] = tested on: Aspergillus flavus; experiment: Potency index, ratio of miconazole MIC to compound MIC for Aspergillus flavus by two-fold serial dilution method; format: functional
[7] = tested on: Calf thymus DNA; experiment: Inhibition of neural red dye binding to calf thymus DNA by UV absorption spectral analysis; format: nucleic-acid assay; conditions: Bos taurus
[8] = tested on: Calf thymus DNA; experiment: Binding affinity to calf thymus DNA assessed as hypochromic effect between compound and DNA by UV absorption spectral analysis; format: nucleic-acid assay; conditions: Bos taurus
In short: (§2)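 UV absorption of the compound–DNA complex compared with the summed absorbance of free DNA and free compound. A measured value below the sum was read as hypochromism and one above it as hyperchromism.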

[9] = tested on: Saccharomyces cerevisiae; experiment: Potency index, ratio of miconazole MIC to compound MIC for Saccharomyces cerevisiae; format: functional
[10] = tested on: Aspergillus flavus; experiment: Potency index, ratio of fluconazole MIC to compound MIC for Aspergillus flavus by two-fold serial dilution method; format: functional
[11] = tested on: Calf thymus DNA; experiment: Binding affinity to calf thymus DNA assessed as iodide quenching by measuring Stern-Volmer quenching constant by fluorescence spectral analysis (reference value: 11.6 +/- 0.067 L/mol); format: nucleic-acid assay; conditions: Bos taurus
In short: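 Fluorescence titration with KI as quencher, 0–12 × 10–3 mol L–1 in 2 × 10–3 mol L–1 steps. Compound at 1.0 × 10–5 mol L–1, alone or with DNA at 2.0 × 10–5 mol L–1. Run at 298 K with excitation at 290 nm. Quenching constant taken from a Stern–Volmer plot of F0/F against KI.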

[12] = tested on: Calf thymus DNA; experiment: Binding affinity to calf thymus DNA by UV absorption spectral analysis; format: nucleic-acid assay; conditions: Bos taurus
[13] = tested on: Calf thymus DNA; experiment: Binding affinity to calf thymus DNA assessed as hyperchromic effect between compound and DNA by UV absorption spectral analysis; format: nucleic-acid assay; conditions: Bos taurus; in short: as §2
[14] = tested on: Cyberlindnera jadinii; experiment: Potency index, ratio of miconazole MIC to compound MIC for Candida utilis by two-fold serial dilution method; format: functional
[15] = tested on: Kregervanrija fluxuum; experiment: Potency index, ratio of miconazole MIC to compound MIC for Candida mycoderma; format: functional

Compound	MIC [1] [µg/mL]	MIC [2] [µg/mL]	MIC [3] [µg/mL]	MIC [4] [µg/mL]	MIC [5] [µg/mL]	Ratio [6]	inhibition [7]	Activity [8]	Ratio [9]	Ratio [10]	KSV [11] [L/mol]	Activity [12]	K [12] [×10⁴ L/mol]	Activity [13]	Ratio [14]	Ratio [15]
Fc1ccc(C(Cn2cncn2)OCc2ccc(Cl)cc2)c(F)c1 (stereo unspecified)	16 (≈ 45.7 µM)	8 (≈ 22.9 µM)	16 (≈ 45.7 µM)	8 (≈ 22.9 µM)	4 (≈ 11.4 µM)											
Fc1ccc(C(Cn2cncn2)OCc2ccc(Cl)c(Cl)c2)c(F)c1 (stereo unspecified)	4 (≈ 10.4 µM)	1 (≈ 2.6 µM)	0.5 (≈ 1.3 µM)	8 (≈ 20.8 µM)	1 (≈ 2.6 µM)	32	Dose-dependent effect	Active	64	32	10.7	Dose-dependent effect	1.04			
Fc1ccc(C(Cn2cncn2)OCc2ccccc2Cl)c(F)c1 (stereo unspecified)	8 (≈ 22.9 µM)	8 (≈ 22.9 µM)	16 (≈ 45.7 µM)	16 (≈ 45.7 µM)	8 (≈ 22.9 µM)											
CCCCCCCCCCCCOC(Cn1cncn1)c1ccc(F)cc1F (stereo unspecified)	> 256	> 256	8 (≈ 20.3 µM)	128 (≈ 325 µM)	> 256				4							
Fc1ccc(COC(Cn2c[n+](Cc3ccc(F)cc3F)cn2)c2ccc(F)cc2F)c(F)c1.[Cl-] (stereo unspecified)	> 256	> 256	128	> 256	> 256											
Fc1ccc(C(Cn2cncn2)OCCCCCCOC(Cn2cncn2)c2ccc(F)cc2F)c(F)c1 (stereo unspecified)	256 (≈ 481 µM)	256 (≈ 481 µM)	128 (≈ 240 µM)	256 (≈ 481 µM)	> 256											
Cc1cc(=O)oc2cc(OCCCCOC(Cn3cncn3)c3ccc(F)cc3F)ccc12 (stereo unspecified)	2 (≈ 4.39 µM)	4 (≈ 8.78 µM)	4 (≈ 8.78 µM)	32 (≈ 70.3 µM)	16 (≈ 35.1 µM)											
Fc1ccc(C(Cn2c[n+](Cc3ccc(Cl)c(Cl)c3)cn2)OCc2ccc(Cl)c(Cl)c2)c(F)c1.[Cl-] (stereo unspecified)	64	32	16	64	32											
Fc1ccc(C(Cn2cncn2)OCc2ccccc2F)c(F)c1 (stereo unspecified)	2 (≈ 6 µM)	0.5 (≈ 1.5 µM)	16 (≈ 48 µM)	32 (≈ 96 µM)	4 (≈ 12 µM)	8				8						
Cc1cc(=O)oc2cc(OCCCCCCOC(Cn3cncn3)c3ccc(F)cc3F)ccc12 (stereo unspecified)	1 (≈ 2.07 µM)	2 (≈ 4.14 µM)	16 (≈ 33.1 µM)	16 (≈ 33.1 µM)	16 (≈ 33.1 µM)		Dose-dependent effect					Dose-dependent effect	5.06	Active		
Fc1ccc(C(Cn2cncn2)OCCCCOC(Cn2cncn2)c2ccc(F)cc2F)c(F)c1 (stereo unspecified)	128 (≈ 254 µM)	128 (≈ 254 µM)	64 (≈ 127 µM)	64 (≈ 127 µM)	128 (≈ 254 µM)											
Clc1ccc(COC(Cn2ccnc2)c2ccc(Cl)cc2Cl)c(Cl)c1 (stereo unspecified) [MICONAZOLE]	8 (≈ 19.2 µM)	4 (≈ 9.61 µM)	32 (≈ 76.9 µM)	256 (≈ 615 µM)	16 (≈ 38.4 µM)											
Fc1ccc(C(Cn2cncn2)OCCOC(Cn2cncn2)c2ccc(F)cc2F)c(F)c1 (stereo unspecified)	256 (≈ 537 µM)	64 (≈ 134 µM)	8 (≈ 16.8 µM)	256 (≈ 537 µM)	8 (≈ 16.8 µM)											
OC(Cn1cncn1)(Cn1cncn1)c1ccc(F)cc1F [FLUCONAZOLE]	4 (≈ 13.1 µM)	1 (≈ 3.27 µM)	16 (≈ 52.2 µM)	256 (≈ 836 µM)	8 (≈ 26.1 µM)											
Fc1ccc(C(Cn2cncn2)OCc2ccc(Cl)cc2Cl)c(F)c1 (stereo unspecified)	16 (≈ 41.6 µM)	8 (≈ 20.8 µM)	8 (≈ 20.8 µM)	16 (≈ 41.6 µM)	4 (≈ 10.4 µM)	16				16						
Fc1ccc(C(Cn2c[n+](Cc3ccc(Cl)cc3Cl)cn2)OCc2ccc(Cl)cc2Cl)c(F)c1.[Cl-] (stereo unspecified)	32	16	64	32	8											
Fc1ccc(C(Cn2cncn2)OCc2cccc(Cl)c2)c(F)c1 (stereo unspecified)	16 (≈ 45.7 µM)	16 (≈ 45.7 µM)	16 (≈ 45.7 µM)	32 (≈ 91.5 µM)	8 (≈ 22.9 µM)											
CCCCCCCCOC(Cn1cncn1)c1ccc(F)cc1F (stereo unspecified)	16 (≈ 47.4 µM)	4 (≈ 11.9 µM)	16 (≈ 47.4 µM)	128 (≈ 379 µM)	16 (≈ 47.4 µM)											
O=[N+]([O-])c1ccc(COC(Cn2cncn2)c2ccc(F)cc2F)cc1 (stereo unspecified)	> 256	> 256	> 256	> 256	> 256											
O=[N+]([O-])c1ccc(COC(Cn2c[n+](Cc3ccc([N+](=O)[O-])cc3)cn2)c2ccc(F)cc2F)cc1.[Cl-] (stereo unspecified)	16	8	64	16	32											
CCCCCCOC(Cn1cncn1)c1ccc(F)cc1F (stereo unspecified)	32 (≈ 103 µM)	64 (≈ 207 µM)	32 (≈ 103 µM)	32 (≈ 103 µM)	16 (≈ 51.7 µM)											
CCCCOC(Cn1cncn1)c1ccc(F)cc1F (stereo unspecified)	64 (≈ 228 µM)	64 (≈ 228 µM)	128 (≈ 455 µM)	128 (≈ 455 µM)	8 (≈ 28.4 µM)										2	
Fc1ccc(COC(Cn2cncn2)c2ccc(F)cc2F)c(F)c1 (stereo unspecified)	8 (≈ 22.8 µM)	4 (≈ 11.4 µM)	4 (≈ 11.4 µM)	16 (≈ 45.5 µM)	4 (≈ 11.4 µM)	16				16						
CCCOC(Cn1cncn1)c1ccc(F)cc1F (stereo unspecified)	1 (≈ 3.74 µM)	4 (≈ 15 µM)	64 (≈ 239 µM)	128 (≈ 479 µM)	32 (≈ 120 µM)											8
Cc1cc(=O)oc2cc(OCCOC(Cn3cncn3)c3ccc(F)cc3F)ccc12 (stereo unspecified)	256 (≈ 599 µM)	128 (≈ 299 µM)	128 (≈ 299 µM)	256 (≈ 599 µM)	256 (≈ 599 µM)											
Fc1ccc(C(Cn2c[n+](Cc3ccccc3F)cn2)OCc2ccccc2F)c(F)c1.[Cl-] (stereo unspecified)	8	32	32	64	32											
OC(Cn1cncn1)c1ccc(F)cc1F (stereo unspecified)	256 (≈ 1140 µM)	128 (≈ 568 µM)	> 256	> 256	256 (≈ 1140 µM)											
